# Screens: PubChem BioAssay, Johns Hopkins Ion Channel Center
# MrgX1 allo act – positive allosteric modulators of MrgX1, primary screen, HEK293 cells, Fluo-4 calcium flux; FDSS; stronger effect = higher value; AID 588675, 2011; hit rate 0.63% among 310,000; Mas-related G-protein coupled receptor member X1 (Homo sapiens), Q96LB2; B-score at 10 µM;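 active means plate-corrected calcium response at least 3 library SD above typical, normal starting fluorescence, not activating the receptor alone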;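 further: compound read alongside a low EC10 to EC30 dose of BAM8-22 agonist; peak minus trough fluorescence over baseline measured at the second addition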
# Target sequence (Q96LB2 whole entry, looked up): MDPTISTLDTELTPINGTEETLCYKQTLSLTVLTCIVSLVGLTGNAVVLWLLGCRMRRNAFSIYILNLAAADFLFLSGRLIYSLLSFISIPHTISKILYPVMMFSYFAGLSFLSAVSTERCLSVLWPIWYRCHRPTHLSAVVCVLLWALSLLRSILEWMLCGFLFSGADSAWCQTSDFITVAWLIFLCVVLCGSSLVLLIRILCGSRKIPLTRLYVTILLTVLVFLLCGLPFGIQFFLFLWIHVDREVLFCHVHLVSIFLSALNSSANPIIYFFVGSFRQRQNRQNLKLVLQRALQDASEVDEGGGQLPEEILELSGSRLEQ
# MrgX1 antagonist – antagonists of human MrgX1 receptor, primary screen, HEK293 cells, Fluo-4 calcium flux; Mas-related G-protein coupled receptor member X1 (Homo sapiens), Q96LB2; BAM8-22 antagonism; stronger effect = lower value; B-score at 10 µM; hit rate 1.3% among 310,000; AID 588676, 2011;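 active means calcium-response B-score plate-corrected more than 3 library SD below zero, starting fluorescence within 5 deviations, no agonist response on first addition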;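 further: peak minus trough fluorescence over baseline after final BAM8-22 challenge near maximal dose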
# RGS4 block – RGS4 inhibitors, primary screen, cell-based, HEK293 M3R inducible RGS4, calcium flux. B-score at 10 µM. hit rate 0.45% among 310,000. Fluo-4 calcium flux; stronger effect = higher value; triggered by carbachol at its EC20;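 active means B-score, a plate-corrected calcium signal, over three deviations above library mean, with baseline fluorescence within five deviations of library mean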;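 further: RGS4 expression induced by doxycycline in cells with stable M3 receptor; B-score is computed from the integrated fluorescence ratio over baseline after carbachol; higher B-score means a larger calcium signal and so more RGS4 inhibition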
# Target sequence (P49798 whole entry, looked up): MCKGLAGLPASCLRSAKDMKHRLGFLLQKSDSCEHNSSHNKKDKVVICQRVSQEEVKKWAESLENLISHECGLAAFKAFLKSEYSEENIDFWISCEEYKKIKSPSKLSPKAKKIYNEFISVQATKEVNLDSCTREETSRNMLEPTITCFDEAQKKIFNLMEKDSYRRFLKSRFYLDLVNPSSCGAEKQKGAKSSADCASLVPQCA
# RGS4 act – RGS4 potentiators or activators, primary screen, cell-based, HEK293 M3R inducible RGS4, calcium flux; carbachol calcium flux Fluo4; stronger effect = lower value; B-score at 10 µM; hit rate 0.92% among 310,000; AID 463111, 2010;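 active means B-score of the integrated calcium signal more than 4 SD below the library mean, with starting fluorescence not abnormally high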;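 further: negative B-score means reduced calcium response which marks RGS4 activation or potentiation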
#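 Detection: kinetic calcium fluorescence imaging with Fluo4-AM dye, 2 µM / Material: HEK293 cells with stable M3R and inducible RGS4 / Schedule: recording 10 s baseline at 1 Hz, 100 s post-agonist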
# MrgX1 ag – agonists of human MrgX1 receptor, primary screen, HEK293 cells, Fluo-4 calcium flux; Fluo-4 calcium fluorescence, agonist mode; stronger effect = higher value; B-score at 10 µM; hit rate 0.44% among 310,000; Mas-related G-protein coupled receptor member X1 (Homo sapiens), Q96LB2;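 active means calcium response B-score plate-corrected fluorescence ratio at least 3 library SD, with starting fluorescence B-score inside 5 SD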
#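 System – MrgX1-expressing HEK293 cells · Incubation – cells plated overnight, dye loaded 0.5 h 37 °C, 0.5 h room temperature · Technique – kinetic Fluo-4 NW fluorescence of intracellular calcium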
# MrgX1 antag conf – MrgX1 receptor antagonists, duplicate retest, confirmation, HEK293 cells, Fluo-4 calcium flux. remaining BAM8-22 calcium response % of control (stronger effect = lower value), % at 10 µM. AID 602420, 2012. hit rate 19% among 2,300. BAM8-22 calcium flux; stronger effect = lower value. shares compounds with MrgX1 antagonist;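 active means remaining agonist calcium response no higher than 100% minus 3 SD of agonist-only control wells, with starting fluorescence near control levels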;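 further: agonist BAM8-22 given at a near maximal EC90 to ECmax level; peak minus minimum fluorescence divided by baseline after agonist addition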
# HEK293 Ca flux – nonspecific calcium signal in parental HEK293, confirmation, counter-screen for MrgX1 antagonist project, parental HEK293 cells, Fluo-4 calcium flux; shares compounds with MrgX1 antagonist; Fluo-4 calcium fluorescence, FDSS; fluorescence ratio F(max-min)/F0 at 10 µM; hit rate 2% among 4,000;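 active means duplicate-averaged calcium fluorescence ratio at least three times the standard deviation of buffer wells, a nonspecific response in parental cells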
# HEK293 Ca counter – calcium response in parental HEK293 cells, primary screen, counter-screen for MrgX1 allosteric activator project, cell-based, Fluo-4 calcium flux, duplicate; shares compounds with MrgX1 antagonist; Fluo-4 fluorescence ratio; stronger effect = higher value; fluorescence ratio F(max-min)/F0 at 10 µM; hit rate 0.4% among 4,000;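 active means calcium fluorescence ratio, averaged over duplicates, at least 3 SD of the buffer-well ratio, meaning a nonspecific response in receptor-free cells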;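 further: untransfected parental HEK293 lacking MrgX1 used as counterscreen for MrgX1 allosteric activators; fluorescence change taken during the second addition on a kinetic imager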
# HEK293 Ca cntr2 – calcium response in parental HEK293 cells, primary screen, counter-screen for MrgX1 agonist project, cell-based, Fluo-4 calcium flux, duplicate, agonist mode | shares compounds with MrgX1 antagonist | Fluo-4 calcium fluorescence (FDSS); stronger effect = higher value | fluorescence ratio F(max-min)/F0 at 10 µM | hit rate 8.7% among 4,000;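 active means calcium fluorescence ratio at least three times the spread of buffer wells, meaning a non-specific response in parental cells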
# Hits are given with their value; – = inactive; · = not tested or not shown. A selection: hits, their analogues and other compounds. The true share with any hit is near 3.5%.
SMILES,MrgX1 allo act,MrgX1 antagonist,RGS4 block,RGS4 act,MrgX1 ag,MrgX1 antag conf,HEK293 Ca flux,HEK293 Ca counter,HEK293 Ca cntr2
CCN(CC)c1ccc(C=Nc2ccc(N(C)C)cc2)c(O)c1,–,-4.6,–,–,–,66%,–,–,–
Cc1cccc(-c2nc(CSCC(=O)N3CCN(c4ccccn4)CC3)c(C)o2)c1,–,-8.03,–,–,–,58.1%,–,–,–
O=C(NC(NC(=S)Nc1ccc(Cl)cc1)C(Cl)(Cl)Cl)c1ccco1 (centres undefined),–,–,–,–,–,·,·,·,·
CCn1c(=O)[nH]c2cc(C(=O)Nc3cc(C)cc(C)c3)ccc2c1=O,–,-5.06,–,–,–,82.3%,–,–,–
O=C(c1cccc(Cl)c1)N1CCC(=O)N(C(CO)Cc2ccccc2)CC1 (centres undefined),–,–,–,–,–,·,·,·,·
CC(=O)Nc1cccc(C(=O)OC(C)C(=O)NC(=O)NC2CCCCC2)c1 (centres undefined),–,-9.9,–,–,–,–,–,–,–
C=C(C)COc1ccc(-c2nc(N)ncc2Oc2ccc(OC)cc2)c(O)c1,–,-4.6,–,–,–,–,–,–,–
CCN1C(=O)CSC1=NC12CC3CC(CC(C3)C1)C2,–,–,–,–,–,·,·,·,·
O=c1c2ccccc2nc(-c2ccccc2Cl)n1O,–,–,–,–,–,·,·,·,·
CCOC(=O)Nc1nc(-c2ccc(Cl)cc2Cl)cs1,–,-5.6,–,–,–,–,–,–,–
COc1ccc(-c2nnc(N(C)C(=O)c3ccco3)s2)cc1OC,–,-7.5,–,–,–,–,–,–,–
Cc1ccccc1Cc1c(C)nc2c(C(=O)NCc3ccc4c(c3)OCO4)cnn2c1C,–,-4.81,–,–,–,–,–,–,–
CC(=O)c1cccc(NC(=O)c2ccc3c(=O)n4c(nc3c2)CCCCC4)c1,–,–,–,–,–,·,·,·,·
COc1cc(C=C2C(=O)c3ccccc3C2=O)ccc1O,–,–,–,–,–,·,·,·,·
O=C(O)CCCC(=O)Nc1ccccc1C(=O)O,–,-6.44,–,–,–,–,–,–,–
Fc1ccccc1NC(=S)Nc1ccc(Br)cc1,–,-6.1,–,–,–,71%,–,–,–
COC(=O)c1ccc(/C=N/NC(=O)C(=O)NCc2ccccc2)cc1,–,–,–,–,–,·,·,·,·
Cc1ccc(S(=O)(=O)c2ccc(Cl)cc2)cc1S(=O)(=O)N(C)CC(=O)O,–,-5.9,–,–,–,–,–,–,–
O=C(c1ccc(Cn2c(=O)[nH]c3ccccc3c2=O)cc1)N1CCN(c2ccccn2)CC1,–,–,–,–,–,·,·,·,·
O=C1c2ccccc2CSc2c(O)cccc21,–,–,–,–,–,·,·,·,·
CN(C)c1ccc(/C=C/C(=O)c2cccnc2)cc1,–,–,–,–,–,·,·,·,·
COc1ccccc1C(=O)Nc1ccnn1C1CCN(C(=O)c2ccoc2)CC1,–,-6.04,–,–,–,–,–,–,–
COc1cccc(NC(=O)COc2cc(O)c3c(c2)OC(C)(C)CC3=O)c1,–,–,–,–,–,·,·,·,·
Cc1c(CN2CCC(n3nccc3NC(=O)C3CCOC3)CC2)[nH]c2ccccc12 (centres undefined),–,–,–,–,–,·,·,·,·
CC(Cc1cccs1)NC(=S)Nc1ccc(Cl)c(Cl)c1 (centres undefined),–,-6.8,–,–,–,–,–,–,–
SMILES,MrgX1 allo act,MrgX1 antagonist,RGS4 block,RGS4 act,MrgX1 ag,MrgX1 antag conf,HEK293 Ca flux,HEK293 Ca counter,HEK293 Ca cntr2
CS(=O)(=O)N1CCCC(C(=O)NCc2ccco2)C1 (centres undefined),–,-5.1,–,–,–,–,–,–,–
COc1cc(C=O)cc(Cl)c1OC(=O)N1CCOCC1,–,–,–,–,–,·,·,·,·
CCN(CC(=O)N1CCCC1)S(=O)(=O)c1cc(C)ccc1OC,–,–,–,–,–,·,·,·,·
O=C1Nc2ccccc2C1=Nc1ccc(Cl)cc1,–,–,–,–,–,·,·,·,·
Cn1c(C(=O)N2CCc3ccccc3C2)cc2c(=O)n3ccccc3nc21,–,-5.81,–,–,–,–,–,–,–
CCn1c(C)c(C(C)=O)c(N2CCN(c3ccccc3)CC2)nc1=S,–,-8.89,–,–,–,–,–,–,–
COc1cc(/C(C)=N/NC(=O)Cc2c(C)[nH][nH]c2=O)ccc1O,–,–,–,–,–,·,·,·,·
CCN1CCN(C(=O)C23CCC(C)(C(=O)C2Br)C3(C)C)CC1 (centres undefined),–,–,–,–,–,·,·,·,·
COc1ccc(CNC(=O)C/C(C)=N/NC(=O)C23CC4CC(CC(C4)C2)C3)cc1,–,–,–,–,–,·,·,·,·
O=C(COc1ccc(Cl)cc1)NCCc1ccccn1,–,-5.2,–,–,–,85%,–,–,–
COc1ccc(COC(=O)c2ccc(S(=O)(=O)N3CCC(C)CC3)cc2)cc1,–,-6.79,–,–,–,–,–,–,–
CCN(CC(=O)NC(C)(C)C)Cc1cc(=O)n2c(-c3ccccc3)csc2n1,–,-4.7,–,–,–,–,–,–,–
COc1cc(OC)cc(C(=O)NC2CC3CCC(C2)N3Cc2ccco2)c1 (centres undefined),·,·,–,–,·,·,·,·,·
Cc1nnnn1-c1ccc(CC(=O)O)cc1,–,-7.1,–,–,–,–,–,–,–
COc1cc(NC(=O)c2cccs2)c(C(=O)OCC(=O)NC(=O)NC(C)(C)C)cc1OC,–,-4.55,–,–,–,81.1%,–,–,–
Cc1cc(C)cc(N(CC(=O)N2CCc3ccccc32)S(=O)(=O)c2c(C)noc2C)c1,–,-7.25,–,–,–,–,–,–,–
CCOc1ccc(-n2nc3c(SCCN4CCCC4)nnc(C)c3c2C)cc1,–,-4.68,–,–,–,–,–,–,–
